Bioassay records from PubChem BioAssay.
In the library only some 2.3% were active in any assay of this set; here they are far more common.
Fh CTSL1 inh – blocks F. hepatica cathepsin L1 in PFM18AAP counter-screen; recombinant F. hepatica cathepsin L1, Z-Leu-Arg-MCA fluorescence; inhibition, % at 5.96 µM; 0.49% of 300,000 active;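 active = inhibition above the mean of all tested compounds plus 3 SD, set per screening campaign, cut at about 17% in these data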;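 also: 0% = plate median of test compound wells and 100% = 1 µM Z-Phe-Ala-diazomethylketone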
PP5 inh – PP5 (human) phosphatase inhibition. purified PP5c, OMFP substrate fluorescence. inhibition, % at 6.7 µM. 0.18% of 320,000 active;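 active = inhibition above the campaign's mean inhibition across all tested compounds plus 3 SD, cut at about 9.5% in these data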;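 also: 0% = DMSO only and 100% = 100 µM cantharidin control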
Target sequence (P53041 whole entry, looked up): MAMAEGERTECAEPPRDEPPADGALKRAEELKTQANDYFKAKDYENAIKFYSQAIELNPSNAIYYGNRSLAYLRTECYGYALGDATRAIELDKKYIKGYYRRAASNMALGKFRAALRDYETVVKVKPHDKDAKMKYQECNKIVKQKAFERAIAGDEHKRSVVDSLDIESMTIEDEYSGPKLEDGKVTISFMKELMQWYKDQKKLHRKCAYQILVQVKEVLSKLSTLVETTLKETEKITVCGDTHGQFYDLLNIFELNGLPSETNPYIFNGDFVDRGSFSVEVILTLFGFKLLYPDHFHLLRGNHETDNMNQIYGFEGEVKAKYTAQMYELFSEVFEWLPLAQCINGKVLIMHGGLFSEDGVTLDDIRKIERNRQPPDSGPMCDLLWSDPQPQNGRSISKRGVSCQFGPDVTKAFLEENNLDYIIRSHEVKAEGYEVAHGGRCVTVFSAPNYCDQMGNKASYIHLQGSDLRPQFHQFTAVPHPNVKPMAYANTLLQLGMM
UBC13 inh – blocks human UBC13 polyubiquitin chain formation; AID 485273; inhibition, % at 20 µM; 0.47% of 330,000 active; TR-FRET; P61088; in the data active = inhibition above about 45%, passing the limit was not always enough
PREPL inh – human PREPL enzyme inhibition. Q4J6C6. recombinant PREPL, fluorescence polarization activity-based probe. inhibition, % at 5.96 µM. 0.68% of 320,000 active; in the data active = inhibition above about 43%;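 also: 0% = enzyme with DMSO and 100% = wells lacking enzyme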
PP1 counter – PP1-alpha (human) inhibition in PP5 counter-screen | P62136 | purified PP1alpha, OMFP fluorescence | inhibition, % at 6.7 µM | 0.9% of 320,000 active | AID 2235;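 active = inhibition above the mean inhibition of all tested compounds plus 3 SD, computed separately for each screening campaign, cut at about 15% in these data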
UCH37 inh – blocks the human deubiquitinase UCH37; Q9Y5K5; purified proteasome/UCH37, Ub-AMC cleavage fluorescence; inhibition, % (no concentration beside the values); 0.33% of 330,000 active; AID 588478;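 active = mean inhibition over replicate wells above about 20%, limit read from the data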;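 also: 0% = compound-free wells with enzyme and 100% = wells lacking proteasome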
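Reagent: Ub-AMC substrate; assay system: Proteasome-associated human UCH37 deubiquitinase; controls: no-proteasome and no-compound wells; read-out: % inhibition of Ub-AMC cleavage fluorescence; timing: 30 min preincubation with enzyme, 25 min cleavage at room temperature; signal: AMC fluorescence from Ub-AMC cleavage, excitation 355 nm, emission 460 nm; buffer or medium: Tris-HCl pH 7.4 plus ovalbumin, ATP-MgCl2, DTT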
Active calls of the source: *; / = not tested or not shown.

SMILES	Fh CTSL1 inh	PP5 inh	UBC13 inh	PREPL inh	PP1 counter	UCH37 inh
N#C/C(=C\c1ccc(O)c([N+](=O)[O-])c1)c1nc2ccccc2s1	/	/	/	/	/	5
CC(C)=CC(=O)Nc1nnc(C)s1	-1	-2	8	0	1	28*
OC(CNCCC1C=Nc2ccccc21)Cn1c2ccc(Cl)cc2c2cc(Cl)ccc21 (stereo not given)	2	4	/	-31	17*	1
CCOC(=O)c1c(-n2cnnn2)sc2c1CCCC2	5	2	1	3	-4	-10
Nc1ccc2c(c1)CC(=O)c1ccccc1S2	-3	3	5	7	0	3
CCc1onc(C)c1C(=O)Nc1ccc2c(c1)OCO2	19*	-1	-1	7	-5	4
O=c1[nH]c(Nc2ccc(F)cc2)cc2ccccc12	58*	5	-18	31	1	-113
O=C(CC(=NO)c1ccccc1O)C(F)F	/	/	/	/	/	5
Cc1ccc(C2CC(c3ccco3)n3nc(N)nc3N2)cc1 (stereo not given)	-4	1	8	34	1	5
CCOc1cc(C=NNC(=O)c2ccccn2)ccc1OC(=O)c1ccc(F)cc1	/	/	/	/	/	0
Cc1ccc2[nH]c3c(N4CCOCC4)ncnc3c2c1	0	3	6	13	-3	-254
O=C(NCC1CCCO1)C(=O)NN=Cc1ccc(OCc2ccccc2Cl)cc1 (stereo not given)	/	/	/	/	/	2
CCCNC(=O)c1ccc(N2CCC3(CC2)CC(c2cccc(Br)c2)=NO3)c(NC(=O)c2cccc(C)c2)c1	0	3	-19	-2	16*	-195
CCn1c2ccccc2c2cc(NC(=O)c3ccc(=O)oc3)ccc21	4	1	-25	71*	3	/
Sc1nnc(-c2ccc(Cl)cc2)n1Cc1ccccc1	/	2	4	1	15*	2
CCOc1ccccc1NC(=O)c1oc2ccccc2c1NC(=O)C1CCCO1 (stereo not given)	18*	-1	6	10	5	-25
O=C(Nc1nc(-c2ccccn2)cs1)c1ccco1	-1	0	-26	8	16*	1
O=C(CCC1CCCCC1)NCCN1C2=NC[C@@H](Cc3ccccc3)N2C[C@H]1Cc1ccc(O)cc1	1	2	15	-59	5	0
Cc1ccc(-c2ccc(S(=O)(=O)Nc3cccnc3)cc2)cc1	3	2	-6	5	16*	/
NC1=NC[C@H](Cc2ccccc2)N1CC1CCCCC1	1	0	4	6	-1	-2
CC(=NNC(=O)c1ccco1)c1ccc(NC(=O)c2cccs2)cc1	/	/	/	/	/	-2
COc1cccc(C(=O)NNC2OC(CO)C(O)C2O)c1 (stereo not given)	19*	2	4	-9	-5	2
COc1cc(C=NNC(=O)CNC(=O)c2cccs2)ccc1O	/	/	/	/	/	0
O=C(Nc1ccc2nc(-c3cccs3)[nH]c2c1)c1cccs1	17*	1	-5	9	-7	-10
COc1ccc(C(C)=NNC(=O)CNC(=O)c2ccco2)cc1	/	/	/	/	/	2
SMILES	Fh CTSL1 inh	PP5 inh	UBC13 inh	PREPL inh	PP1 counter	UCH37 inh
CC1(C)CC(=O)C2=C(C1)NC(Nc1nc3ccccc3o1)=NC2c1ccccn1 (stereo not given)	5	0	-7	-32	-1	-11
CC1=C(C)C(=O)C(N2CCOCC2)=CC1=O	/	/	/	/	/	7
NC(=S)NN=Cc1ccc(-c2cccc([N+](=O)[O-])c2)o1	/	/	/	/	/	0
N=C1CCC(=N)c2c1c(O)c1ccccc1c2O	19*	3	-86	41	-1	/
O=C(Cc1ccccc1)NN=Cc1ccc(Br)o1	/	/	/	/	/	5
Nc1c(N2CCCC2)cc(Cl)c2nonc12	95*	6	-101	34	4	87*
COc1cc(/C=N/NC(N)=S)ccc1OC(=O)c1ccc(C)cc1	66*	4	-3	41	5	/
COc1ccc(C(=O)NNC(=S)NC(=O)c2ccc(F)cc2)cc1Br	0	1	-20	19	-1	3
CSc1nc2ccsc2c(=O)n1-c1ccccc1	18*	2	3	2	-1	1
O=C(C1=C[C@@H](c2csc3ccccc23)C[C@@H](OCc2ccc(CO)cc2)O1)N1CCN(Cc2ccc3c(c2)OCO3)CC1	3	4	-2	19	16*	/
